Source: ChEMBL document CHEMBL3808283, “Biological Characterization and in Vivo Assessment of the Activity of a New Synthetic Macrocyclic Antifungal Compound” (J Med Chem, 2016)
Values after ≈ are worked out from the molar mass of the structure shown. Active and inactive are the calls of the source. The calls are words filed in the database; no cut-off is given here.

Columns and labels:
[1] = Antifungal activity against Geotrichum silvicola measured at 72 hrs by broth dilution assay; assay type: functional
How it was run: (§1)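 EUCAST broth microdilution, including the update for non-fermenting yeasts (Cryptococcus, Geotrichum), on clinical and reference yeast isolates. Incubated at 37 °C and read at 24, 48 and 72 h. MIC taken as the lowest concentration with no visible growth. For Cryptococcus and Geotrichum, MICs were read only once growth was visible in the control row.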

[2] = system: Candida parapsilosis; test: Ratio of MIC at 24 hrs to MIC at 48 hrs for Candida parapsilosis ATCC 34136; assay type: functional
How it was run: (§2)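 MICs by EUCAST broth microdilution, with the update for non-fermenting yeasts, incubated at 37 °C. Read at 24, 48 and 72 h as the lowest concentration preventing visible growth.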

[3] = system: Candida parapsilosis; test: Fungicidal activity against Candida parapsilosis 81E at 40 uM after 24 to 48 hrs by time kill assay; assay type: functional, organism-based
How it was run: (§3)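 EUCAST broth microdilution at 37 °C. From wells at MIC, 2×, 4× and 8× MIC, 10 µL aliquots were taken, serially 10-fold diluted in saline and plated on Sabouraud dextrose agar. Plates were incubated at 37 °C for 24/48 h, and 48 h for Cryptococcus and Geotrichum. Done in duplicate, detection limit 10 CFU/mL. A drop of at least 3 Log10 CFU/mL from the initial inoculum in 24 h counts as fungicidal; a smaller drop counts as fungistatic.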

[4] = system: Candida albicans; test: Upregulation of orf19.3089 gene expression in Candida albicans SC5314 at 3 uM after 45 mins by microarray method relative to control; assay type: functional
How it was run: (§4)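 Log-phase cultures in liquid YEPD were exposed to 3 µM compound (final) for 15 or 45 min, with untreated controls sampled at the same times, in three biological replicates. Total RNA was extracted by glass-bead/phenol-chloroform disruption and integrity-checked. One-color Cy3-labelled cRNA (600 ng) was hybridized for 17 h at 65 °C to 8 × 15K arrays, and fold change was taken versus control.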

[5] = system: Candida parapsilosis; test: Antifungal activity against Candida parapsilosis ATCC 34136 measured at 24 hrs by broth dilution assay; assay type: functional; conditions: Lodderomyces parapsilosis, ATCC 34136, 24 h; how it was run: as §1
[6] = system: Candida tropicalis; test: Ratio of MIC at 24 hrs to MIC at 48 hrs for Candida tropicalis 86E; assay type: functional; how it was run: as §2
[7] = system: Candida albicans; test: Antifungal activity against Candida albicans ATCC 60193 measured at 48 hrs by broth dilution assay; assay type: functional; conditions: ATCC 60193, 48 h; how it was run: as §1
[8] = system: Candida albicans; test: Antifungal activity against Candida albicans 4T up to 96 hrs by broth dilution assay; assay type: functional, organism-based
[9] = system: Candida albicans; test: Antifungal activity against Candida albicans isolate DSY654 harboring CDR1/2 deletion mutant at 10 uM by serial dilution assay; assay type: functional, organism-based
How it was run: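 Spot dilution assay: C. albicans cells 10-fold serially diluted from 2 × 10^7 cells/mL, with 5 µL of each dilution spotted onto YEPD agar plates containing the drug.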

[10] = system: Candida parapsilosis; test: Antifungal activity against Candida parapsilosis 64E measured at 72 hrs by broth dilution assay; assay type: functional; conditions: Lodderomyces parapsilosis; how it was run: as §1
[11] = system: Candida albicans; test: Upregulation of orf19.1887 gene expression in Candida albicans SC5314 at 3 uM after 45 mins by microarray method relative to control; assay type: functional; how it was run: as §4
[12] = system: Pichia kudriavzevii; test: Ratio of MIC at 24 hrs to MIC at 48 hrs for Candida krusei ATCC 14243; assay type: functional; how it was run: as §2
[13] = system: Candida albicans; test: Upregulation of PDR16 gene expression in Candida albicans SC5314 at 3 uM after 45 mins by microarray method relative to control; assay type: functional
How it was run: (§5)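 Log-phase C. albicans SC5314 in liquid YEPD exposed to 3 µM final for 15 or 45 min; untreated controls taken at the same time points. Three biological replicates. RNA extracted by glass-bead/phenol-chloroform method and integrity checked. One-color Cy3-labeled cRNA (600 ng) hybridized 17 h at 65 °C to 8 × 15K arrays. Expression expressed as fold change versus control.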

[14] = system: Candida albicans; test: Upregulation of orf19.2726 gene expression in Candida albicans SC5314 at 3 uM after 15 mins by microarray method relative to control; assay type: functional; how it was run: as §4
[15] = system: Candida tropicalis; test: Antifungal activity against Candida tropicalis 86E measured at 24 hrs by broth dilution assay; assay type: functional; how it was run: as §1
[16] = system: Candida albicans; test: Antifungal activity against Candida albicans 15T up to 96 hrs by broth dilution assay; assay type: functional, organism-based
[17] = system: Candida tropicalis; test: Fungicidal activity against Candida tropicalis 86E assessed as reduction in CFU at 20 uM measured at 24 hrs by time kill assay relative to control; assay type: functional; how it was run: as §3
[18] = system: Pichia kudriavzevii; test: Antifungal activity against Candida krusei 193T measured at 72 hrs by broth dilution assay; assay type: functional; how it was run: as §1
[19] = Antifungal activity against Geotrichum silvicola measured at 24 hrs by broth dilution assay; assay type: functional; how it was run: as §1
[20] = system: Candida albicans; test: Upregulation of orf19.1438 gene expression in Candida albicans SC5314 at 3 uM after 15 mins by microarray method relative to control; assay type: functional; how it was run: as §5
[21] = system: Nakaseomyces glabratus; test: Antifungal activity against Candida glabrata 70 measured at 48 hrs by broth dilution assay; assay type: functional; conditions: Nakaseomyces glabratus, 70, 48 h; how it was run: as §1
[22] = system: Candida albicans; test: Upregulation of ARE2 gene expression in Candida albicans SC5314 at 3 uM after 45 mins by microarray method relative to control; assay type: functional; how it was run: as §5
[23] = system: Candida albicans; test: Upregulation of IFU5 gene expression in Candida albicans SC5314 at 3 uM after 15 mins by microarray method relative to control; assay type: functional; how it was run: as §5
[24] = system: Candida albicans; test: Antifungal activity against Candida albicans 53T measured at 48 hrs by broth dilution assay; assay type: functional; how it was run: as §1
[25] = system: Candida albicans; test: Upregulation of RTA2 gene expression in Candida albicans SC5314 at 3 uM after 45 mins by microarray method relative to control; assay type: functional; how it was run: as §5
[26] = system: Candida albicans; test: Antifungal activity against Candida albicans 15T measured at 48 hrs by broth dilution assay; assay type: functional; how it was run: as §1
[27] = system: Candida albicans; test: Antifungal activity against Candida albicans 4T measured at 24 hrs by broth dilution assay; assay type: functional; how it was run: as §1
[28] = system: Candida albicans; test: Upregulation of FCR1 gene expression in Candida albicans SC5314 at 3 uM after 15 mins by microarray method relative to control; assay type: functional; how it was run: as §5
[29] = system: Candida albicans; test: Antifungal activity against azole-resistant Candida albicans isolate DSY296 in immunocompetent Balb/c mouse candidiasis model assessed as reduction in CFU count in spleen at 40 mg/kg/day, ip regime measured on day 7 post infection; assay type: functional, organism-based
How it was run: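 Immunocompetent BALB/c mice, 10 per strain group, received 7 × 10^4 CFU of C. albicans in 200 µL saline via the lateral vein. Drug was given i.p. daily at 40 mg/kg/day as a 0.1 mg/mL solution in DMSO/PEG 400 (2:1), 100 µL per dose. On day 7, spleen and kidneys were weighed, homogenized, and plated on YPD agar (2 days, 30 °C) for CFU/g. Analysis used Wilcoxon rank-sum, P<0.05.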

[30] = system: Candida albicans; test: Upregulation of orf19.3378 gene expression in Candida albicans SC5314 at 3 uM after 45 mins by microarray method relative to control; assay type: functional; how it was run: as §4
[31] = system: Candida parapsilosis; test: Antifungal activity against Candida parapsilosis ATCC 34136 measured at 48 hrs by broth dilution assay; assay type: functional; conditions: Lodderomyces parapsilosis, ATCC 34136, 48 h; how it was run: as §1
[32] = system: Candida albicans; test: Upregulation of ARE2 gene expression in Candida albicans SC5314 at 3 uM after 15 mins by microarray method relative to control; assay type: functional; how it was run: as §5
[33] = system: Magnusiomyces capitatus; test: Antifungal activity against Geotrichum capitatum up to 96 hrs by broth dilution assay; assay type: functional

C/C=C/CNC(=N)NCCCCCCCCN1CCCCCCCCNC(=N)NC1=O
MIC [1]: 10 µM (≈ 4.36 µg/mL)
Ratio [2]: 8
Activity [3]: Active
fold change (FC) [4]: 2.63
MIC [5]: 10 µM (≈ 4.36 µg/mL)
Ratio [6]: 2
MIC [7]: 5 µM (≈ 2.18 µg/mL)
Activity [8]: Active
Activity [9]: inactive
MIC [10]: 40 µM (≈ 17.4 µg/mL)
fold change (FC) [11]: 3.44
Ratio [12]: 8
fold change (FC) [13]: 6.89
fold change (FC) [14]: 5.86
MIC [15]: 2.5 µM (≈ 1.09 µg/mL)
Activity [16]: Active
inhibition at 20 µM [17]: 99.9%
MIC [18]: 80 µM (≈ 34.9 µg/mL)
Activity [19]: Active
fold change (FC) [20]: 6.13
MIC [21]: > 80 µM
fold change (FC) [22]: 2.88
fold change (FC) [23]: 1.63
MIC [24]: 5 µM (≈ 2.18 µg/mL)
fold change (FC) [25]: 2.93
MIC [26]: 5 µM (≈ 2.18 µg/mL)
MIC [27]: 5 µM (≈ 2.18 µg/mL)
fold change (FC) [28]: 2.86
Activity [29]: Active
fold change (FC) [30]: 3.52
MIC [31]: 80 µM (≈ 34.9 µg/mL)
fold change (FC) [32]: 2.11
Activity [33]: Active
